Assay results from ChEMBL document CHEMBL2331274, “SAR based design of nicotinamides as a novel class of androgen receptor antagonists for prostate cancer” (J Med Chem, 2013).
Active and inactive are the calls of the source. No cut-off for these calls is given here.

How the values were obtained:
[1] = biological target: T1, Androgen receptor (Mus musculus) (UniProt P19091); assay: Agonist activity at mouse androgen receptor at 10 uM after 24 hrs by cell-based luciferase reporter gene assay relative to control
T1 sequence (whole entry): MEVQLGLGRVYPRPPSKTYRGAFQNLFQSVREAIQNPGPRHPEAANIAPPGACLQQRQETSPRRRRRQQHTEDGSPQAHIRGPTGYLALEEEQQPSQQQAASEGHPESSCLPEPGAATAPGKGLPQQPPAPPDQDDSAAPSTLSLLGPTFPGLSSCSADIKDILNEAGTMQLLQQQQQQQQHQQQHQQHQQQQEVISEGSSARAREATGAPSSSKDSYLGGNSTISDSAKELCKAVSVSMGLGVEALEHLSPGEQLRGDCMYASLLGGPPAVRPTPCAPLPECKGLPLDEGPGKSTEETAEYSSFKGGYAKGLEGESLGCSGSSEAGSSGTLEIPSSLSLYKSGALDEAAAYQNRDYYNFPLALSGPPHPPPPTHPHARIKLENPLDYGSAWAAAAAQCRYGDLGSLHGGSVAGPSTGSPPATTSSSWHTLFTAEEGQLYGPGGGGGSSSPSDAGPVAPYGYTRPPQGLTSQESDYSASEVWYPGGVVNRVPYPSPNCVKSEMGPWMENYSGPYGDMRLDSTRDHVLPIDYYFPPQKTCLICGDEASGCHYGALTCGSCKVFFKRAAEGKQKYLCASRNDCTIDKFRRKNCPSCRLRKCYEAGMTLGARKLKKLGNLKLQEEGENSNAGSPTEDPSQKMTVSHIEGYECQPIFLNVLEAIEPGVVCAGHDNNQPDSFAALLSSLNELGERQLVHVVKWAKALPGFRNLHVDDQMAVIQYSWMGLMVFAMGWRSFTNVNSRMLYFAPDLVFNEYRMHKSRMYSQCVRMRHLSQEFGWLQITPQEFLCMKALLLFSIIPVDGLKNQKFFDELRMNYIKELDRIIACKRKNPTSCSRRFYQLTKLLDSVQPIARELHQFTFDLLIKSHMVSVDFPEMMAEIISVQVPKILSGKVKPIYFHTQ
Outline: (§1)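 Transcriptional activity is expressed as a percentage after 10 μM compound, given alone for agonist mode or with 10 nM DHT for antagonist mode. Data are from triplicate experiments.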

PPC-1 = assay: Cytotoxicity against human androgen-independent/AR-negative PPC1 cells after 3 days by MTS/PMS assay; format: functional, cell-based
Androgen receptor [2] = biological target: T2, Androgen receptor (Mus musculus, UniProt P19091); assay: Antagonist activity at mouse androgen receptor assessed as inhibition of transactivation after 24 hrs by cell-based luciferase reporter gene assay
T2 sequence (P19091 whole entry): T1 sequence (whole entry)

[3] = biological target: T3, Androgen receptor (Homo sapiens) (UniProt P10275); assay: Inhibition of androgen receptor-mediated SRC1 coactivator recruitment in human PPC1 cells at 10 uM after 1 hr by DAPI staining-based fluorescence microscopic analysis; format: cell-based; settings: PPC-1
T3 sequence (whole entry): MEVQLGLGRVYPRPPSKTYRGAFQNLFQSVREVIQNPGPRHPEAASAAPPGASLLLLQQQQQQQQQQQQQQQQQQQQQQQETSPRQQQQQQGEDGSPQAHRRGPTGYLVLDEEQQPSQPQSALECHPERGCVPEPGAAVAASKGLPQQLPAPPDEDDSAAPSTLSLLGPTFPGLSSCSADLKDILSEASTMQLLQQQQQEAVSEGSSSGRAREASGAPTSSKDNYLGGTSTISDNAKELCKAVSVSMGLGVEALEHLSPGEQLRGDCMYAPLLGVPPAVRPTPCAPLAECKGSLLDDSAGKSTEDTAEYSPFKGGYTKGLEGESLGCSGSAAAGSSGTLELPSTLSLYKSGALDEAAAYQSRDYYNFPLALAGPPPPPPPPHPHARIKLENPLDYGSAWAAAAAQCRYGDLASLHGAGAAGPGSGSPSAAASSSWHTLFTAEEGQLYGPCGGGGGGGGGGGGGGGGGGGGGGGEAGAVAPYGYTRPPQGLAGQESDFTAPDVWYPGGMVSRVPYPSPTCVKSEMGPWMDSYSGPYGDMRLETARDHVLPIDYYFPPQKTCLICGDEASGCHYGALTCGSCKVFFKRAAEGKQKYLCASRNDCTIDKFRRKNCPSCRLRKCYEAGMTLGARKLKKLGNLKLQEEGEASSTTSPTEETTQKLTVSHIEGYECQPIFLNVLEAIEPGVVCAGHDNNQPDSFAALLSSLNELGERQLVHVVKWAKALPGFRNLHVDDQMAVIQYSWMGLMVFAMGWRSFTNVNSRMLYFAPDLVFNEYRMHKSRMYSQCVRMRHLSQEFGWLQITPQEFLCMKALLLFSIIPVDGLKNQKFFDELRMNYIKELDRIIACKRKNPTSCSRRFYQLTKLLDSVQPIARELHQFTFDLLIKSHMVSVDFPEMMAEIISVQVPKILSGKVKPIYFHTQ

MEF = assay: Cytotoxicity against mouse MEF cells at 10 uM after 4 days by MTS/PMS assay; format: cell-based; settings: 96 h
LNCaP [4] = assay: Cytotoxicity against human androgen-dependent LNCAP cells at 10 uM after 7 days by MTS/PMS assay relative to control; format: functional
[5] = (§2) Cytotoxicity against human androgen-independent/AR-positive C4-2 cells […] after 4 days by MTS/PMS assay; format: functional, cell-based; settings: LNCaP C4-2, 96 h
[6] = biological target: T1, Androgen receptor (Mus musculus); assay: Antagonist activity against mouse androgen receptor assessed as reduction of 10 nM DHT-induced transcriptional activity at 10 uM after 24 hrs by cell-based luciferase reporter gene assay relative to control; outline: as §1
LNCaP [7] = assay: Cytotoxicity against human androgen-dependent LNCAP cells after 6 days by MTS/PMS assay; format: functional, cell-based; settings: 144 h
[8] = biological target: T3, Androgen receptor (Homo sapiens); assay: Inhibition of androgen receptor-mediated SRC2 coactivator recruitment in human PPC1 cells at 10 uM after 1 hr by DAPI staining-based fluorescence microscopic analysis; format: cell-based; settings: PPC-1
Androgen receptor [9] = biological target: T2, Androgen receptor; assay: Displacement of [3H] ]5alpha-DHT from mouse androgen receptor expressed in monkey COS7 cells after 2 hrs by scintillation counting analysis; format: cell-based, COS-7
[10] = biological target: T3, Androgen receptor (Homo sapiens); assay: Inhibition of DHT-induced androgen receptor-mediated GFP-AR protein nuclear translocation in human PPC1 cells at 10 uM after 1 hr by DAPI staining-based fluorescence microscopic analysis; format: cell-based; settings: PPC-1
LNCaP C4-2 = assay: as §2; format: functional, cell-based

SMILES | Activity [1] [%] | Activity (PPC-1) | IC50 (Androgen receptor [2]) [nM] | inhibition [3] | Activity (MEF) | inhibition of growth at 10 µM (LNCaP [4]; 168 h, read-out: GI) [%] | IC50 [5] [nM] | inhibition [6] [%] | IC50 (LNCaP [7]) [nM] | inhibition [8] | Ki (Androgen receptor [9]) [nM] | inhibition [10] | growth inhibition (GI) (LNCaP [4]) | growth inhibition (GI) (LNCaP C4-2)
COc1ccc2c(c1OC)CCN(c1ccc(C(=O)Nc3cccc(C)n3)cn1)C2 | 4.7 | inactive | 990 | Active | Non-toxic | 90 | 2500 | 95.6 | 680 | Active | 25600 | Active | – | –
Cc1cccc(NC(=O)c2ccc(N3CCc4ccccc4C3)nc2)n1 | 3 | inactive | 4450 | Active | – | – | – | 89.9 | – | Active | 1460 | – | Active | Active
